Data published in BindingDB's records for doi:10.1021/acs.jmedchem.7b01557 (University of Colorado, 2018).

Target: T1, Toll-like receptor 7 (Homo sapiens, UniProt Q9NYK1)
T1 sequence (Q9NYK1 whole entry): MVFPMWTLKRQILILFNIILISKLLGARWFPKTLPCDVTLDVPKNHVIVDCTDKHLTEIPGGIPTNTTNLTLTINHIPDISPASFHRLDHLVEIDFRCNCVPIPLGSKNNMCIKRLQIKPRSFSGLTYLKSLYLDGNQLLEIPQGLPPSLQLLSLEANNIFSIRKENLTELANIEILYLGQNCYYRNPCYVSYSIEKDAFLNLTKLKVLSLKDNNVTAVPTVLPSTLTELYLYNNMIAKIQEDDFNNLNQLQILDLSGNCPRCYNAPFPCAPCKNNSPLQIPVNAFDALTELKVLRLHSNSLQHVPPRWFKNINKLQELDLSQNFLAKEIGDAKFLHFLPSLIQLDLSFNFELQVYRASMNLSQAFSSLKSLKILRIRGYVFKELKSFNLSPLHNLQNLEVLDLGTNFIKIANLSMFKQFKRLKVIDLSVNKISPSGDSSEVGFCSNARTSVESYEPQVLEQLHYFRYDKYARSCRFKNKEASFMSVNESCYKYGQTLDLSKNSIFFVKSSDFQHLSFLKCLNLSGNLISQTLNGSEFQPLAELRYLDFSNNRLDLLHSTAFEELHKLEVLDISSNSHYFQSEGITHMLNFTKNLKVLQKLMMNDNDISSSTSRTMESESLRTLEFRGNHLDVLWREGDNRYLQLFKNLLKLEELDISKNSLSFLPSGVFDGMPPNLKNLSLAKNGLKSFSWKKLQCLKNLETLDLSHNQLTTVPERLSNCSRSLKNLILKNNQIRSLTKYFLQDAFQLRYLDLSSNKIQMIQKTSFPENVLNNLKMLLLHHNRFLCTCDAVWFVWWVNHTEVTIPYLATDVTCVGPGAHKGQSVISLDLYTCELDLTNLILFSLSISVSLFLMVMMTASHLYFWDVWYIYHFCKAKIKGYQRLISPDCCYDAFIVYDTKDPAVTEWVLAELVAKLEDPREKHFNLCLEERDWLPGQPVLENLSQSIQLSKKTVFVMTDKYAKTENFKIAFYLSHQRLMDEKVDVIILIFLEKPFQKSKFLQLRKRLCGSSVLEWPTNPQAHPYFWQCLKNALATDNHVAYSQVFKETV
Assay: Antagonist activity at human TLR7 expressed in HEK293 cells assessed as inhibition of R848-induced NF-kappaB activation-mediated SEAP production after 24 hrs by Quanti-blue-based assay
How it was run: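 HEK293 cells stably carrying a human TLR plus an NF-κB-driven SEAP reporter, seeded 5×10^4/well for 24 h at 37 °C, then stimulated: Pam3CSK4 100 µg/mL (TLR1/2), Pam2CSK4 100 µg/mL, poly I:C 5 µg/mL (TLR3), LPS 20 ng/mL (TLR4), flagellin 100 ng/mL (TLR5), R848 1 µg/mL (TLR7, TLR8), CpG-ODN2006 1 µg/mL (TLR9). After 24 h with compound, supernatant mixed with QUANTI-Blue, 1 h 37 °C, OD 620 nm.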

IC50 | Compound
27 µM | Nc1nccnc1C(=O)NNC(=O)c1ccc(OC(F)(F)F)cc1
1.83 µM | Cc1ccc(-c2nc(C(=O)NNC(=O)c3ccccn3)cs2)cc1
2.4 µM | CCc1ccc(-c2nc(C(=O)NNC(=O)c3ccccn3)cs2)cc1
38 µM | Nc1nccnc1C(=O)NNC(=O)c1cccc(C(F)(F)F)c1
0.99 µM | O=C(NNC(=O)c1csc(-c2ccc(C(F)(F)F)cc2)n1)c1ccccn1
23.2 µM | O=C(NNC(=O)c1csc(-c2cccnc2)n1)c1ccccn1
60 µM | Cc1nc(C(=O)NNC(=O)c2cccc(Cl)c2)cs1
0.9 µM | O=C(NNC(=O)c1csc(-c2cccc(Br)c2)n1)c1ccccn1
1 µM | O=C(NNC(=O)c1csc(-c2cccc(Cl)c2)n1)c1ccccn1
0.26 µM | O=C(NNC(=O)c1csc(-c2ccc(Cl)cc2Cl)n1)c1ccccn1
15 µM | O=C(NNC(=O)c1ccccn1)c1cccc(C(F)(F)F)c1
17.3 µM | O=C(NNC(=O)c1ncccc1O)c1ccc(Br)cc1
14 µM | CC(C)c1nc(C(=O)NNC(=O)c2ccccn2)cs1
1.9 µM | CN(C)c1ccc(-c2nc(C(=O)NNC(=O)c3ccccn3)cs2)cc1
44.8 µM | Cc1nc(C(=O)NNC(=O)c2ccc(Cl)cc2)cs1
2.1 µM | O=C(NNC(=O)c1csc(-c2ccc(Cl)cc2)n1)c1ccccn1
3.09 µM | COc1ccc(-c2nc(C(=O)NNC(=O)c3ccccn3)cs2)cc1
5.8 µM | O=C(NNC(=O)c1csc(-c2ccccc2)n1)c1ccccn1

IC50 | Compound
24.7 µM | O=C(NNC(=O)c1ccccn1)c1ccc(Cl)cc1
14.2 µM | O=C(NNC(=O)c1ncccc1O)c1cccc(C(F)(F)F)c1
7.9 µM | O=C(NNC(=O)c1ncccc1O)c1ccc(OC(F)(F)F)cc1
22 µM | O=C(NNC(=O)c1ccccn1)c1ccc(OC(F)(F)F)cc1
2.6 µM | O=C(NNC(=O)c1csc(-c2cccc(F)c2)n1)c1ccccn1
4.4 µM | O=C(NNC(=O)c1csc(-c2ccc(F)cc2)n1)c1ccccn1
0.5 µM | O=C(NNC(=O)c1csc(-c2cccc(Cl)c2Cl)n1)c1ccccn1
27.8 µM | O=C(NNC(=O)c1ncccc1O)c1ccc(Cl)cc1
17 µM | O=C(NNC(=O)c1ccccn1)c1ccc(Br)cc1
1.02 µM | O=C(NNC(=O)c1csc(-c2cccc(C(F)(F)F)c2)n1)c1ccccn1
3.9 µM | COc1ccc(-c2nc(C(=O)NNC(=O)c3ccccn3)cs2)cc1OC
17 µM | O=C(NNC(=O)c1ccccn1)c1ccc(C(F)(F)F)cc1
25 µM | Nc1nccnc1C(=O)NNC(=O)c1ccc(C(F)(F)F)cc1
16 µM | Nc1cccnc1C(=O)NNC(=O)c1cccc(C(F)(F)F)c1
30 µM | Cc1nc(C(=O)NNC(=O)c2ccccn2)cs1
0.44 µM | O=C(NNC(=O)c1csc(-c2cc(Cl)cc(Cl)c2)n1)c1ccccn1
13.4 µM | O=C(NNC(=O)c1ncccc1O)c1ccc(C(F)(F)F)cc1
